From ChEMBL document CHEMBL1154714, “Design and synthesis of novel P2 substituents in diol-based HIV protease inhibitors” (Eur J Med Chem, 2010) come the findings set out here.

In data set [1] the target is T1, Protease (Human immunodeficiency virus 1, UniProt Q9YQ12). As to the kind of experiment: Inhibition of HIV1 recombinant protease by fluorometric assay. In short, it runs like this: (§1)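 HIV-1 protease was cloned and expressed heterologously in E. coli. K_i values were determined in a fluorometric assay.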
Data set [2] has as its system Human immunodeficiency virus 1. As to the kind of experiment: Antiviral activity against HIV1 3B bearing wild type protease infected in human MT4 cells assessed as inhibition of virus-induced cytopathic effect after 5 days by XTT assay. It counts as functional, organism-based. The settings on record: Human immunodeficiency virus 1, 3B, MT4, 120 h. In short, it runs like this:
(§2)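 MT-4 cells (2 ×10⁴ cells/well) got 5-fold serial compound dilutions together with 20–50 TCID of HIV IIIb. The virus was wild type, or an M46I/V82F/I84V mutant isolated after 20 passages of IIIb in MT4 cells under increasing ritonavir. Cell viability was read with XTT after five days. EC₅₀ came from dose–response curves of percent cytoprotection.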
(In general: Cytopathic effects are the visible damage that an infection or toxin causes in cultured cells.)

In data set [3] the test system is Human immunodeficiency virus 1. Nature of the data set: Antiviral activity against HIV1 3B bearing protease with M46I, V82F and I84V mutation infected in human MT4 cells assessed as inhibition of virus-induced cytopathic effect after 5 days by XTT assay. The settings on record: Human immunodeficiency virus 1, 3B, MT4, 120 h. The format is functional, organism-based. In short, it runs like this:
(§3)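 HIV IIIb resistant variant (M46I, V82F, I84V) obtained after 20 passages in MT4 cells under rising ritonavir. MT4 cells (2×10⁴/well) received 5-fold serial compound dilutions together with 20–50 TCID of wild-type or mutant IIIb. After 5 days, cytopathic effect was read as viability by XTT. EC50 was taken from dose-response curves of percent cytoprotection.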

Data set [4] concerns Human immunodeficiency virus 1. As to the kind of experiment: Ratio of EC50 for HIV1 3B bearing protease with M46I, V82F and I84V mutation to EC50 for HIV1 3B bearing wild type protease. The format is functional. In a few lines: as §3
A short description of data set [5]: Apparent permeability across human Caco-2 cell membrane. It counts as ADME, cell-based. (In general: Caco-2 monolayers are a common model of the intestinal barrier.)
For data set [6], the target named is T1, Protease. As to the kind of experiment: Inhibition of HIV1 protease. In a few lines: as §1
In data set [7] the test system is Human immunodeficiency virus 1. As to the kind of experiment: Antiviral activity against HIV1. The format is functional, organism-based. In short, it runs like this:
as §2

T1 sequence (Q9YQ12 whole entry): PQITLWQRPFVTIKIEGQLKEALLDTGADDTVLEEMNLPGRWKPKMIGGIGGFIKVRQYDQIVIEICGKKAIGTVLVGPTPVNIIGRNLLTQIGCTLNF

As to `CC(C)[C@H](NC(=O)[C@H](OCc1ccccc1)[C@H](O)[C@@H](O)[C@@H](OCc1ccccc1)C(=O)N[C@H]1c2ccccc2C[C@H]1O)C(=O)NCCF`, at Protease [1], the inhibitory constant (Ki) amounted to 1 nM. The figures for the EC50 in data set [2] and in data set [3] were 170 nM and 440 nM, respectively. Also, the Ratio EC50 in data set [4] is 3. The Papp in data set [5] is 1.6 ×10⁻⁶ cm/s.

For the compound `COCCNC(=O)[C@@H](NC(=O)[C@H](OCc1ccccc1)[C@H](O)[C@@H](O)[C@@H](OCc1ccccc1)C(=O)N[C@H]1c2ccccc2C[C@H]1O)C(C)C`, the Ki at Protease [1] stood at 2.3 nM. Moreover, the values for the EC50 in data set [2] and in data set [3] were 250 nM and 1200 nM, respectively. Besides, the Ratio EC50 in data set [4] came out at 5.

Regarding `CNC(=O)[C@@H](NC(=O)[C@H](OCc1ccccc1)[C@H](O)[C@@H](O)[C@@H](OCc1ccccc1)C(=O)N[C@H]1c2ccccc2C[C@H]1O)C1COC1`, the Ki at Protease [1] turned out to be 10 nM. Also, the EC50 was 5400 nM in data set [2] and more than 10000 nM in data set [3]. In data set [4], the Ratio EC50 was more than 1.6.

`CNC(=O)[C@H](NC(=O)[C@H](OCc1ccccc1)[C@H](O)[C@@H](O)[C@@H](OCc1ccccc1)C(=O)N[C@H]1c2ccccc2C[C@H]1O)C1COC1`: at Protease [1], the Ki was 99 nM. Further, the EC50 in data set [2] and in data set [3] was more than 10000 nM in each case.

Consider `CNC(=O)[C@H](CCOC)NC(=O)[C@H](OCc1ccccc1)[C@H](O)[C@@H](O)[C@@H](OCc1ccccc1)C(=O)N[C@H]1c2ccccc2C[C@H]1O`, for which the Ki on Protease [1] stood at 10 nM. Besides, the values for the 50% effective concentration (EC50) in data set [2] and in data set [3] were 1800 nM and 6900 nM, respectively. The Ratio EC50 in data set [4] worked out at 3.

For the compound `CNC(=O)[C@@H](NC(=O)[C@H](OCc1ccccc1)[C@H](O)[C@@H](O)[C@@H](OCc1ccccc1)C(=O)N[C@H]1c2ccccc2C[C@H]1O)C(C)COC` (single isomer, unassigned; 4e), the Ki at Protease [1] is 0.7 nM. Further, the EC50 was 330 nM in data set [2] and 1300 nM in data set [3]. For the same compound, the Ratio EC50 in data set [4] came to 4.

Turning to `O=C(N[C@H]1c2ccccc2C[C@H]1O)[C@H](OCc1ccccc1)[C@H](O)[C@@H](O)[C@@H](OCc1ccccc1)C(=O)N[C@H]1c2ccccc2C[C@H]1O`, the affinity on Protease [6] corresponds to a Ki of 0.6 nM. Moreover, in data set [7], a half-maximal effect (EC50) was put at 100 nM.

Turning to `CNC(=O)[C@@H](NC(=O)[C@H](OCc1ccccc1)[C@H](O)[C@@H](O)[C@@H](OCc1ccccc1)C(=O)N[C@H]1c2ccccc2C[C@H]1O)C(C)C`, the Ki on Protease [1] and on Protease [6] was 0.2 nM in each case. Further, the results for the EC50 in data set [2], in data set [3] and in data set [7] were 140 nM, 1200 nM and 140 nM, respectively. Also, in data set [4], the Ratio EC50 came out at 9. Besides, the Papp in data set [5] was 1.4 ×10⁻⁶ cm/s.

As to `CC(C)[C@H](NC(=O)[C@H](OCc1ccccc1)[C@H](O)[C@@H](O)[C@@H](OCc1ccccc1)C(=O)N[C@H]1c2ccccc2C[C@H]1O)C(=O)NCC(F)(F)F`, the Ki at Protease [1] came to 1.9 nM. The EC50 came out at 150 nM in data set [2] and 920 nM in data set [3]. Also, in data set [4], the Ratio EC50 came to 5. In data set [5], the Papp was 2.9 ×10⁻⁶ cm/s.

`CNC(=O)[C@@H](NC(=O)[C@H](OCc1ccccc1)[C@H](O)[C@@H](O)[C@@H](OCc1ccccc1)C(=O)N[C@H]1c2ccccc2C[C@H]1O)C(C)COC` (single isomer, unassigned; 4d): the inhibition constant (Ki) on Protease [1] stood at 18 nM. The results for the EC50 in data set [2] and in data set [3] were 3500 nM and more than 10000 nM, respectively. Besides, in data set [4], the Ratio EC50 is more than 2.

As usually defined, the Ki is a dissociation constant, usually derived from enzyme kinetics or from competition with a known ligand. By EC50 is commonly meant the concentration giving half of the maximal effect. As a reminder, the Papp is a coefficient for how fast a substance crosses the barrier.
